We go through four compounds from ChEMBL document CHEMBL1671808, “Brassinin oxidase mediated transformation of the phytoalexin brassinin: structure of the elusive co-product, deuterium isotope effect and stereoselectivity” (2011).

Assay [1] concerns Plenodomus lingam. The experiment in a line: Inhibition of Leptosphaeria maculans BoLm assessed as conversion of brassinin to indole-3-carboxaldehyde at 0.30 mM. In a few lines:
(§1)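 Initial-velocity assays with purified BOLm: product added at fixed 0.30 or 0.60 mM, brassinin varied 0.05–0.30 mM at saturating PMS (1 mM); also PMS varied […] with brassinin fixed at 0.05, 0.10 or 0.15 mM; standard DEA pH 8.2 assay, HPLC quantitation.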

The test system of assay [2] is Plenodomus lingam. The assay is described as follows: Activity of Leptosphaeria maculans BoLm in presence of PMSF reagent relative to control. In a few lines:
(§2)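 Purified BOLm was incubated in a reaction buffer with each modifier: BUT 10 mM, EAM 2.5 mM, NAI 2.5 mM or DEPC 2.5 mM in 100 mM phosphate pH 7.5; IAA 2.5 mM in 100 mM MES pH 6.0; PMSF 2.5 mM in 100 mM phosphate pH 8.1. Residual activity was then read in the standard brassinin/PMS HPLC assay. Result is specific activity as a percentage of untreated enzyme.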

Assay [3] concerns Plenodomus lingam. The assay is described as follows: Activity of Leptosphaeria maculans BoLm in presence of EAM reagent relative to control. In short, it runs like this:
as §2

The subject of assay [4] is Plenodomus lingam. The assay is described as follows: Activity of Leptosphaeria maculans BoLm in presence of BUT reagent relative to control. In short, it runs like this:
as §2

The test system of assay [5] is Plenodomus lingam. The assay is described as follows: Selectivity ratio of compound to dideuterated brassinin for Leptosphaeria maculans BoLm activity. In a few lines:
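Kinetic isotope effect = (kcat/Km)H / (kcat/Km)D. Purified BOLm at pH 8.2 with saturating PMS (1.0 mM), 20 °C, 20 min. Substrate was varied over 0.05–1.0 mM (brassinin series) or 0.05–2.8 mM (carbamate series), comparing natural-abundance and deuterated substrates. Product was quantified by HPLC. Four independent experiments.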

For assay [6], the system named is Plenodomus lingam. The assay is described as follows: Ratio of kcat to Km for Leptosphaeria maculans BoLm. In short, it runs like this: (§3)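 BOLm purified from 3-phenylindole-induced L. maculans BJ-125 liquid cultures. Assay buffer: 20 mM DEA pH 8.2, 1.0 mM DTT, 0.1% Triton X-100, with 1.0 mM PMS as electron acceptor, which is saturating. Substrate was varied over 0.05–1.0 mM for brassinin or 0.05–2.8 mM for the carbamate. Reactions ran 20 min at 20 °C and were stopped and extracted with EtOAc. Indole-3-carboxaldehyde was quantified by HPLC-DAD against calibration curves. kcat and Km were taken from saturation curves. Four independent experiments.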

The subject of assay [7] is Plenodomus lingam. The assay is described as follows: Activity of Leptosphaeria maculans BoLm at 0.05 to 1.0 mM. In short, it runs like this: as §3
For assay [8], the system named is Plenodomus lingam. The experiment in a line: Activity of Leptosphaeria maculans BoLm in presence of WRK reagent relative to control. In short, it runs like this: (§4)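 Purified BOLm was treated with the carboxyl-specific reagent (WRK or EDC, 5–50 mM) in 100 mM MES pH 6.0 at 20 °C. Aliquots taken at time intervals were assayed for residual activity in the standard brassinin/PMS HPLC assay. Activity is given as a percentage of untreated enzyme. For WRK, kobs came from ln residual activity versus time, and K_I and k2 from 1/kobs versus 1/[WRK].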

Assay [9] deals with Plenodomus lingam. The assay is described as follows: Activity of Leptosphaeria maculans BoLm. In a few lines: as §3
The subject of assay [10] is Plenodomus lingam. The assay is described as follows: Activity of Leptosphaeria maculans BoLm in presence of DEPC reagent relative to control. In short, it runs like this: as §2
The subject of assay [11] is Plenodomus lingam. The assay is described as follows: Activity of Leptosphaeria maculans BoLm in presence of IAA reagent relative to control. In short, it runs like this: as §2
The subject of assay [12] is Plenodomus lingam. The assay is described as follows: Activity of Leptosphaeria maculans BoLm relative to Brassinin. Particulars: tested as the 2H-labelled form.
For assay [13], the system named is Plenodomus lingam. The experiment in a line: Activity of Leptosphaeria maculans BoLm in presence of EDC reagent relative to control. In short, it runs like this: as §4
In assay [14] the test system is Plenodomus lingam. The assay is described as follows: Activity of Leptosphaeria maculans BoLm in presence of NAI reagent relative to control. In a few lines:
as §2

Assay [15] deals with Plenodomus lingam. The experiment in a line: Activity of Leptosphaeria maculans BoLm in presence of H218O relative to Brassinin. Particulars: tested as the 2H-labelled form.
Assay [16] has as its system Plenodomus lingam. The experiment in a line: Antifungal activity against Leptosphaeria maculans isolate BJ 125 assessed as growth inhibition. In kind it is functional. Details: scale not given: the % may be the effect or the level left. In short, it runs like this:
(§5)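 Mycelial growth inhibition of L. maculans isolate BJ 125 tested at 0.50, 0.25 and 0.12 mM; growth compared with control cultures grown without compound under otherwise identical conditions.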

Assay [17] relates to Plenodomus lingam. The experiment in a line: Inhibition of Leptosphaeria maculans BoLm assessed as conversion of brassinin to indole-3-carboxaldehyde at 0.60 mM. In a few lines: as §1
The test system of assay [18] is Plenodomus lingam. The experiment in a line: Antifungal activity against Leptosphaeria maculans isolate BJ 125 assessed as growth inhibition at 0.50 mM relative to control. Details: scale not given: the % may be the effect or the level left. The class given is functional. In short, it runs like this: as §5
The subject of assay [19] is Plenodomus lingam. The assay is described as follows: Activity of Leptosphaeria maculans BoLm at 0.05 to 2.8 mM. In short, it runs like this:
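Purified BOLm from 3-phenylindole-induced L. maculans BJ-125 cultures; substrate varied 0.05–2.8 mM with saturating PMS (1.0 mM) in 20 mM DEA pH 8.2, 1 mM DTT, 0.1% Triton X-100; 20 °C, 20 min; EtOAc extraction, HPLC-DAD quantitation of indole-3-carboxaldehyde against calibration curves; kcat, Km from saturation curves; four independent experiments.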

The test system of assay [20] is Plenodomus lingam. The assay is described as follows: Ratio of kcat to Km for Leptosphaeria maculans BoLm to ratio of kcat to Km for Leptosphaeria maculans BoLm with the deuterated substrate. Conditions: tested as the 2H-labelled form.

Where “and” joins values, the source holds several entries; their conditions need not be identical. Identical values can stand only once. Calls of active or inactive are those of the source. No cut-off for these calls is given here.

As to `O=Cc1c[nH]c2ccccc12`, in [1], the inhibition result was “inactive”.

For the compound `CSC(=S)NCc1c[nH]c2ccccc12`, the Activity in assay [2] worked out at 108%; in assay [3] it was 97%; in assay [4] it was 95%; in assay [8] it was 17%; in [10] it was 103%; in assay [11], 106%. In addition, the Activity stood at 26% in assay [12], 38% in [13], 111% in [14] and 23% in [15]. For the same compound, the Ratio in assay [5] is 4. Further, the kcat/Km (in general, the second-order rate constant that governs catalysis at low substrate concentration) in assay [6] is 9900 M⁻¹ s⁻¹. Moreover, the kcat (usually the maximal rate divided by the concentration of active sites) is 0.95 s⁻¹ in [7]; 0.28 s⁻¹ in assay [7] (tested as the 2H-labelled form); 0.84 s⁻¹ and 0.47 s⁻¹ in assay [9] (tested as the 2H-labelled form). The Michaelis-Menten constant (Km) (as a rule, the concentration of substrate that gives half-maximal velocity) was 96 µM in [9]; 151 µM and 94 µM and 96 µM in [9] (tested as the 2H-labelled form).

For `CSC(N)=S`, the Activity in [16] and in [18] was 18% in each case. Also, in [17], the inhibition result is “inactive”.

Take `COC(=O)NCc1c[nH]c2ccccc12`: the kcat/Km was 9040 M⁻¹ s⁻¹ in assay [6] and 2300 M⁻¹ s⁻¹ in assay [6] (tested as the 2H-labelled form). The Michaelis-Menten constant (Km) in assay [9] came out at 622 µM; in [9] (tested as the 2H-labelled form) it was 501 µM. The kcat was determined as 5.62 s⁻¹ in [19] and 1.15 s⁻¹ in [19] (tested as the 2H-labelled form). Moreover, the Ratio in assay [20] is 3.9.
